NR2E3 ag-1: activates human photoreceptor nuclear receptor NR2E3 | Q9Y5X4 | GST-NR2E3/biotin-RetCOR TR-FRET, 1536-well | inhibition of corepressor binding, % at 4.78 µM | actives 0.12% (n = 320,000) | AID 2300;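 active means percent inhibition above the cutoff of mean plus 3 SD of all tested compounds, set per screening campaign, cut at about 20% in these data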
Target sequence (Q9Y5X4 whole entry, looked up): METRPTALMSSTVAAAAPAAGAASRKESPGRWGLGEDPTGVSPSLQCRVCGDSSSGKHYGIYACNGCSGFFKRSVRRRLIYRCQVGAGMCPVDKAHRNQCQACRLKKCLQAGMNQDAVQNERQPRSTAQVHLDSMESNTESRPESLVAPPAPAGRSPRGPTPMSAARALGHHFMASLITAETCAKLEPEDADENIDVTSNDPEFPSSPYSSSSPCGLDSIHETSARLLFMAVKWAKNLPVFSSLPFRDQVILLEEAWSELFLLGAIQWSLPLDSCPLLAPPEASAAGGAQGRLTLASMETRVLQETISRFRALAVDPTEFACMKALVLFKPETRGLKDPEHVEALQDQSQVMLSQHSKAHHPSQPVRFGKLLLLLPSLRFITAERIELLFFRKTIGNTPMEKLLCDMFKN
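Material: NR2E3–RetCOR corepressor complex / Incubation: Compound–protein incubation for 5 h at 4 °C / Dosing: compound at 4.8 µM, single dose / Detection: time-resolved FRET / Benchmarks: high control biotin, low control 0.6% DMSO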
Rev-erbA mod: modulates human Rev-erb alpha binding to DNA; P20393; Rev-erbα–FITC-DNA binding, fluorescence polarization, 90 min; actives 0.79% (n = 370,000); activity, % at 10 µM;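 active means activity above about 14%, limit read from the data; passing the limit was not always enough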
NR2E3 ag-2: agonists of human NR2E3 nuclear receptor; Q9Y5X4; CHO-S Gal4-NCOR/VP16-NR2E3 two-hybrid, luciferase; inhibition of corepressor binding, % at 3.98 µM; actives 0.35% (n = 360,000);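 active means inhibition above the mean of all tested compounds plus 3 SD, cut at about 70% in these data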;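 further: higher means lower luciferase signal from less NR2E3 corepressor binding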
PG9 Ab binder: PG9 antibody binding by small molecule. TR-FRET gp120-PG9 antibody binding. inhibition, % at 6.7 µM. actives 0.43% (n = 360,000); in the data active means inhibition above about 8.5%
MC4R barr agon: human MC4R agonism via beta-arrestin. U2OS MC4R beta-arrestin complementation, luminescence; percent of melanotan II response, DMSO zero. activation, % at 8.9 µM. actives 0.98% (n = 360,000). AID 540308;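 active means activation above a per-plate cutoff, the mean activation of sample wells on that plate plus 3 SD, cut at about 8% in these data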
Target sequence (P32245 whole entry, looked up): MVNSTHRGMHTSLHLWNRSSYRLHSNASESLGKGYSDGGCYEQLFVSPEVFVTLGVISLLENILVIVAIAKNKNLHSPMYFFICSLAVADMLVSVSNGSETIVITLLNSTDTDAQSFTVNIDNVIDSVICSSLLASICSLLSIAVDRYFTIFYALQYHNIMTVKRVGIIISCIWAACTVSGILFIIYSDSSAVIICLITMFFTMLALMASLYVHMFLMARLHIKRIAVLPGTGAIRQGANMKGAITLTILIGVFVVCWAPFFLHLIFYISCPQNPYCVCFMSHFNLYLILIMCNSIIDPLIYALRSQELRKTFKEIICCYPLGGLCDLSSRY
MC4R antag cAMP: blocks human MC4R cAMP signaling; MC4R-expressing cells, MTII-stimulated cAMP, LANCE TR-FRET; inhibition, % at 6.5 µM; actives 0.48% (n = 360,000);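 active means inhibition above its plate's cutoff, the mean of tested wells on that plate plus 3 SD, cut at about 29% in these data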
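Material: U2OS-MC4R stable cell line | Reagent: Melanotan II challenge after compound preincubation | Doses: One concentration, 6.5 µM nominal | Incubation: 30-min compound preincubation, 1-h Melanotan II challenge, 1-h detection, room temperature | Signal: TR-FRET cAMP assay | Replicates: One well per compound, no replicates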
NR1D1 mod conf: Rev-erb alpha (human) modulation, hit confirmation; shares compounds with Rev-erbA mod; Rev-erb alpha FITC-DNA binding, fluorescence polarization, 90 min; activation, % at 25 µM; actives 61% (n = 3,000);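 active means activation at or above a set limit, or at least 3 SD above the negative control mean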
RORg DNA counter: counter-screen for Rev-erb alpha modulators: RORgamma DNA binding; shares compounds with Rev-erbA mod; purified RORgamma protein-FITC-DNA binding, fluorescence polarization; IC50, µM; actives 8% (n = 910);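 active means Compounds whose fitted half-maximal concentration for disrupting protein-DNA binding is below 10 micromolar; the record names Rev-erb in its text, so the target is in doubt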
Each line names hits and unclear results; the compound was inactive in the other large screens (follow-up assays come after a bar, where shown); ! = repeats disagree. In the library only some 2.7% were active in any assay of this set; here they are far more common.

Cc1ccc(S(=O)(=O)N2CCN(c3ccnc4cc(Cl)ccc34)CC2)cc1	none
CCOC(=O)/C(=C/C=C1\Sc2cc(C)c(C)cc2N1CC)C(C)=O	Rev-erbA mod 31.5 (no result: NR2E3 ag-1) | NR1D1 mod conf inactive
O=C(CCc1nc2sc3c(c2c(=O)[nH]1)CCCC3)NCCc1ccccc1	none
C=CCN1C(=O)/C(=C2/Sc3ccccc3N2C)SC1=Nc1ccccc1C	none
COc1ccc(C(=O)COC(=O)c2cc(S(=O)(=O)N3CCCCC3)ccc2N2CCOCC2)c(OC)c1	Rev-erbA mod 18 | NR1D1 mod conf inactive
COc1cccc(NC(=S)N2CCCN(Cc3ccc(F)cc3)C2)c1	none
CCOc1ccc(NS(=O)(=O)c2ccc(NC(=O)C3CC3)cc2)cc1	none
N#CC(Nc1ccccc1)c1ccccc1OCc1ccccc1 (centres undefined)	none
CC1=CC(=C(C#N)C#N)C=C(C)N1CCN1CCN(C(=O)Nc2ccc(Cl)c(Cl)c2)CC1	Rev-erbA mod 41.0 | NR1D1 mod conf 26.0
O=S(=O)(NCCOc1ccccc1F)c1cccc(Br)c1	Rev-erbA mod 18 | NR1D1 mod conf inactive
N#CCCn1cc(/C=N/NC(N)=S)c(-c2ccc(-c3ccccc3)cc2)n1	none
COc1cc2c3nnc(-c4ccc(F)cc4)c-3cn(Cc3ccccc3)c2cc1OC	Rev-erbA mod 43.1 | NR1D1 mod conf 44.7 | RORg DNA counter inactive
CS(=O)(=O)c1ccc2nc(NC(=O)c3cccc(Cl)c3)sc2c1	none
CNc1ccccc1/C(O)=C(\C#N)C(=O)NCc1cccc2ccccc12	Rev-erbA mod 42 (no result: NR2E3 ag-1, NR2E3 ag-2, PG9 Ab binder, MC4R barr agon, MC4R antag cAMP) | NR1D1 mod conf 26
Cc1ccc(-c2nc3ccc(Br)cn3c2Cc2cccc(Cl)c2)cc1	Rev-erbA mod 19 (no result: NR2E3 ag-1, MC4R barr agon, MC4R antag cAMP) | NR1D1 mod conf inactive
Cc1cc(C)c2c(=O)[nH]c(SCC(=O)c3ccc(F)c(C)c3)nc2n1	Rev-erbA mod 35 | NR1D1 mod conf 24
Cn1c(N)c(C(=O)CSc2nn(-c3ccc(F)cc3)c(=S)s2)c(=O)n(C)c1=O	Rev-erbA mod 42 | NR1D1 mod conf 42 | RORg DNA counter inactive
O=C1C=C(NC2=CC3OC(c4ccccc4)OCC3OC2=O)CCC1 (centres undefined)	none
COc1ccc2c(CC(=O)Nc3nc(C)cs3)coc2c1	none
Cc1cc(N(C)C(=O)c2ccc3c(c2)S(=O)(=O)c2cc(Cl)ccc2C3=O)c(C(F)(F)F)o1	Rev-erbA mod 19.5 (no result: NR2E3 ag-1) | NR1D1 mod conf 19.9
COCc1nnc(NC(=O)C2CC(=O)N(c3ccc(C)c(Cl)c3)C2)s1 (centres undefined)	none
COc1cc2oc(=O)cc(-c3ccc(-c4ccc(CO)cc4)cc3)c2c(OC)c1OC	Rev-erbA mod 30 (no result: NR2E3 ag-1) | NR1D1 mod conf 28 | RORg DNA counter inactive
CCN(CC)c1ccc2c(c1)OC(N)=C(C#N)C2c1cccnc1 (centres undefined)	Rev-erbA mod 53.0 | NR1D1 mod conf 48.1
Cc1nnc(SCC(=O)Nc2ccc3c(c2)OCO3)[nH]c1=O	none
Cc1nc(SCC(=O)NC2CCCC2)c2c(C)c(C)sc2n1	none
Cc1cc(OCCN2CC(C)OC(C)C2)ccc1[N+](=O)[O-] (centres undefined)	none
COCc1cc(C)nc(Nc2ccc(C)cc2C)c1C#N	Rev-erbA mod 29 | NR1D1 mod conf inactive
N#CC1=C(N)Oc2cc(N)ccc2C1c1cccnc1 (centres undefined)	none
CCN(CC)C(=O)c1[nH]cnc1C(=O)Nc1ccccc1F	none (no result: NR2E3 ag-1)
C=CCNc1ccc(F)c(F)c1N1CCCCCC1=O	none
Nc1nc(-c2cccs2)c(-c2cccs2)s1	Rev-erbA mod 281.6 | NR1D1 mod conf 244.4 | RORg DNA counter inactive
Cc1cc(-c2ccccc2)nc2oc3c(c12)NC(=O)CN(c1ccccc1)C3=O	Rev-erbA mod 23.2 | NR1D1 mod conf 35.0 | RORg DNA counter 1.13
COc1ccc(-n2c(C)cc(C(=O)COC(=O)c3cc(NC(=O)c4cccs4)c(OC)c(OC)c3)c2C)cc1	Rev-erbA mod 31.9 | NR1D1 mod conf inactive
CCOC(=O)C(CCCP(=O)(c1ccccc1)c1ccccc1)(NC(C)=O)C(=O)OCC	none
COCCn1c(SCc2ccc(C(=O)OC)o2)nc2ccccc2c1=O	none
CCOC(=O)[C@]12CCCC=C1N(CCC1=CCCCC1)C(=O)[C@H](CC(=O)N1CCCC1)C2	none (no result: NR2E3 ag-1, NR2E3 ag-2, MC4R barr agon, MC4R antag cAMP)
CCOC(=O)c1ccc(CNC(=O)CSc2nc(NC(=O)c3ccccc3)c3c(C)c(C)oc3n2)cc1	Rev-erbA mod 27.2 | NR1D1 mod conf 36.6 | RORg DNA counter inactive
Cc1ccc2[nH]c(=O)c3cc(C(=O)N(C)C4CCCCC4)sc3c2c1	Rev-erbA mod 21 | NR1D1 mod conf inactive
Cc1nnnn1/C(=C\c1ccccc1)C(=O)OCC(=O)Nc1cccc(S(=O)(=O)N(C)C)c1	none
CCCCNC(=O)Cn1cnc2sc(C(=O)OCC)c(C)c2c1=O	Rev-erbA mod 35.2 | NR1D1 mod conf inactive
O=C(CSc1nnc(-c2cccs2)n1-c1ccccc1)N1CCCc2ccccc21	Rev-erbA mod 110 | NR1D1 mod conf 101 | RORg DNA counter inactive
COC(=O)c1ccc2c(=O)n3c(nc2c1)SCC(c1ccccc1)=N3	Rev-erbA mod 80 | NR1D1 mod conf inactive
COc1ccccc1NC(=O)c1sc(NC(=O)c2ccco2)c(C#N)c1C	Rev-erbA mod 103.6 | NR1D1 mod conf 46.5 | RORg DNA counter inactive
O=C(Cn1c(=O)c(=O)n(Cc2ccccc2)c2ccc(Cl)cc21)Nc1cccc(F)c1	Rev-erbA mod 44.0 | NR1D1 mod conf 24.1
Cn1c(CNC(=O)C2CCCCC2)cc2ccccc21	none
Cc1ccc(-c2cc(C(=O)NN3CCOCC3)c3cc(Br)ccc3n2)o1	none
FC(F)(F)c1cc(-c2ccco2)nc(-n2nnc3ccccc32)n1	Rev-erbA mod 21.1 | NR1D1 mod conf inactive
NCCC1CN(C(=O)OCc2ccccc2)c2ccccc21 (centres undefined)	none (no result: NR2E3 ag-1)
COc1cccc(COC(=O)c2cc(S(=O)(=O)N3CCCCC3)ccc2N2CCOCC2)c1OC	Rev-erbA mod 20 | NR1D1 mod conf inactive
COC(CNC(=O)c1ccc2c(=O)n(Cc3ccc(Cl)cc3)c(=S)[nH]c2c1)OC	Rev-erbA mod 29 (no result: NR2E3 ag-1) | NR1D1 mod conf inactive
COc1ccc(OC)c(C(=O)CSc2nc3c(c(=O)n(C)c(=O)n3C)n2C(C)C)c1	Rev-erbA mod 37.4 (no result: NR2E3 ag-1) | NR1D1 mod conf inactive

High-throughput results deposited in PubChem BioAssay by several laboratories.
